Compound activity from PubChem BioAssay.
NPY-Y2 PAM-ag – NPY-Y2 potentiators or agonists, primary screen, cell-based; Neuropeptide Y receptor type 2 (Homo sapiens), P49146; cells expressing NPY-Y2, potentiator/agonist read-out; activation, % at 3.6 µM; 220,000 tested, 0.45% active; AID 1359, 2008; in the data active means activation above about 27%;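 further: cells stimulated with NPY near EC25 plus isoproterenol at EC100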
NPY-Y1 antag – NPY-Y1 receptor antagonists, primary screen, cell-based. Neuropeptide Y receptor type 1 (Homo sapiens), P25929. HEK293-CNG Y1 cells, membrane potential fluorescence; NPY at EC95, then isoproterenol. 200,000 tested, 1% active. AID 1040, 2008. inhibition, % at 3.6 µM;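 active means inhibition above the campaign mean inhibition of all tested compounds plus 3 SD, cut at about 20% in these data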
Target sequence (P25929 whole entry, looked up): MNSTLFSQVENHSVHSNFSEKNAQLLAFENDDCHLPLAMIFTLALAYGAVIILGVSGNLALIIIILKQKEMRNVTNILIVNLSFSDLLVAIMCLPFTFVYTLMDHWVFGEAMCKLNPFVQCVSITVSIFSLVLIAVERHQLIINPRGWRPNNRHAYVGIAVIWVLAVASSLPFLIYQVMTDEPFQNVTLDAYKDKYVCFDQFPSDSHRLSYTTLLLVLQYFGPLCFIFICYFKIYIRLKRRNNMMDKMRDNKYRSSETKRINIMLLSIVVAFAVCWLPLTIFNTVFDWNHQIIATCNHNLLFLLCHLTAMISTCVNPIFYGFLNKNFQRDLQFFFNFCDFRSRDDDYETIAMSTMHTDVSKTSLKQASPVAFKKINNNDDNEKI
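material = HEK293 cells with Y1 receptor plus CNG channel | also added = NPY 25 nM then isoproterenol 1 µM plus Ro 20-1724 25 µM | schedule = dye 3 h, compound 60 min room temperature, stimulation 45 min | measured by = membrane potential fluorescence | benchmarks = high control isoproterenol alone, low control NPY with isoproterenol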
EP2 modulator – EP2 receptor modulators, cAMP readout, primary screen, cell-based, HTRF cAMP, PGE2 stimulation. Prostaglandin E2 receptor EP2 subtype (Homo sapiens), P43116. EP2-expressing cells, cAMP HTRF FRET, PGE2 co-stimulation. induction, % at 25 µM. 260,000 tested, 0.83% active. AID 940, 2007;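 active means compounds whose cAMP rise, as percent of the full-agonist control response, exceeds 60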;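 further: rat C6 glioma line stably carrying human EP2 under a CMV promoter; the protocol text gives 20 µM as final concentration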
EP2 antag – human EP2 receptor antagonists, primary screen, TR-FRET cAMP, C6 glioma cells; 260,000 tested, 0.52% active; inhibition, % at 25 µM; C6 glioma cells expressing human EP2; cells stimulated with saturating PGE2; Prostaglandin E2 receptor EP2 subtype (Homo sapiens), P43116;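 active means percent inhibition above 40 after rounding to a whole number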;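 further: rat C6 glioma host cells with rolipram phosphodiesterase inhibitor present; the protocol text gives 20 µM as final concentration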
NPY1 pot ag – NPY-Y1 receptor potentiators or agonists, primary screen, cell-based; Neuropeptide Y receptor type 1 (Homo sapiens), P25929; NPY-Y1 expressing cells, potentiator/agonist activation; activation, % at 3.6 µM; 220,000 tested, 0.37% active; AID 1304, 2008; in the data active means activation above about 33%, passing the limit was not always enough;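 further: cells stimulated with NPY at EC10 then isoproterenol at EC100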
NPY Y2 blocker – NPY-Y2 receptor antagonists, primary screen, cell-based. Neuropeptide Y receptor type 2 (Homo sapiens), P49146. NPY-Y2 expressing cells, antagonist mode. inhibition, % at 2.7 µM. 140,000 tested, 0.99% active; in the data active means inhibition above about 17%
Numbers stand for hits; i = inactive; nt = not tested or not shown; ! = a repeat was not active. In the library only some 2.8% were active in any assay of this set; here they are far more common.

SMILES	NPY-Y2 PAM-ag	NPY-Y1 antag	EP2 modulator	EP2 antag	NPY1 pot ag	NPY Y2 blocker
Brc1ccc(-c2nnc3c4ccccc4nc(N4CCOCC4)n23)cc1	i	i	i	nt	i	i
COc1ccccc1CN(C(=O)Cc1cccs1)C(C(=O)NC1CCCC1)c1ccncc1 (stereo not drawn)	i	44.8	i	i	i	18.8
CSc1cnn(-c2ccccc2)c(=O)c1SC	i	i	i	42.4	i	i
CC1(C)c2ssc(=S)c2-c2ccccc2N1C(=O)CSC1=NCCS1	34	i	i	i	i	i
Cc1cc(C)cc(NC(=O)Nc2ccc(-n3ccc(C(F)(F)F)n3)cc2)c1	i	nt	i	i	i	nt
Nc1cc(S(N)(=O)=O)ccc1SSc1ccc(S(N)(=O)=O)cc1N	nt	nt	i	60	nt	nt
Cc1cc(C)nc(SCc2nnc(SCC(=O)O)n2-c2ccccc2)n1	i	i	i	i	i	nt
O=c1[nH]c2cc3c(cc2cc1CN(CCc1ccccc1)Cc1nnnn1C1CCCC1)OCCO3	i	i	i	i	i	i
c1ccc(-c2nc(-n3nc4ccccc4n3)nc3ccccc23)cc1	i	i	i	i	i	26.5
O=C(NC1CCCCC1)C(c1ccco1)N(Cc1cccs1)C(=O)Cn1nnc2ccccc21 (stereo not drawn)	i	51	61	i	i	42
CCc1cc2ccc(OC)cc2nc1SCC(=O)NCc1ccccc1	nt	nt	i	i	nt	nt
Cc1cc(Nc2ccc(N=Nc3ccc(O)c4ncccc34)cc2)nc(C)n1	nt	nt	i	45	nt	nt
O=C(COc1ccc(Cl)cc1)N(Cc1ccccc1)c1nc(-c2ccccc2)cs1	i	i	i	i	i	i
CC1CCCCC1NC(=O)COn1nnc2ccc(Cl)cc21 (stereo not drawn)	i	i	i	i	i	i
Cn1cc([N+](=O)[O-])c(C(=O)Nc2ccc(C(=O)N3CCCCC3)cc2)n1	i	i	i	i	i	i
CCc1cc2ccccc2nc1SCC(=O)NCCc1ccc(OC)c(OC)c1	nt	nt	61.5	i	nt	nt
COc1ccc(C)cc1N(CC(=O)NC(C)(C)C)C(=O)Cn1nnc(-c2ccc(C)o2)n1	nt	nt	i	i	nt	nt
CCSc1nc(-c2ccccc2)c(C#N)c(=O)[nH]1	i	i	i	49.6	i	i
CCC(CN1CCN(C)CC1)NC(=O)Cc1ccc2c(c1)CCC2 (stereo not drawn)	nt	nt	i	46.0	nt	nt
COc1ccc(/C=N/Nc2snc(SC)c2C#N)cc1OC	i	i	i	i	i	i
OC(COc1cccc2ccccc12)CN1CCCC1 (stereo not drawn)	94.1	i	i	i	98.5	i
COc1ccc(C)cc1NC(=O)COC(=O)C1CCN(C(=O)c2ccc(Cl)cc2)CC1	90	i	i	i	86	nt
CNC(=S)N(CCc1c(C)[nH]c2ccc(C)cc12)Cc1cccs1	30.7	i	i	i	42.6	nt
COc1ccc(NS(=O)(=O)c2cc(C)ccc2NC(=O)c2cc(C)oc2C)cc1	i	23.3	i	i	i	35.6
CCOC(=O)c1sc2ccccc2c1NC(=O)c1coc2ccccc2c1=O	i	i	i	i	i	i
SMILES	NPY-Y2 PAM-ag	NPY-Y1 antag	EP2 modulator	EP2 antag	NPY1 pot ag	NPY Y2 blocker
CSc1nc(-c2ccccc2)c(C#N)c(=O)[nH]1	i	nt	i	i	i	nt
c1ccc2c(CN3CCN(Cc4c[nH]c5ccccc45)CC3)c[nH]c2c1	nt	nt	i	61.8	nt	nt
CC(NC(=O)CCC1CCCC1)c1nc(-c2cccnc2)n[nH]1 (stereo not drawn)	nt	nt	i	i	nt	nt
CC(CCc1ccccc1)NC(=O)c1ncoc1-c1ccc(F)cc1 (stereo not drawn)	nt	nt	i	i	nt	nt
O=C(CN1CCC(c2ccccc2F)CC1)N1CCOCC1	nt	nt	i	i	nt	nt
CC1(C2CCC3C4CCC5CC6(CCC5(C)C4C(O)CC32C)OCCO6)OCCO1 (stereo not drawn)	nt	nt	i	i	nt	nt
CCCCC[C@H](O)/C=C/[C@@H]1[C@@H](C/C=C\CCCC(=O)OC)[C@@H](O)C[C@H]1O	i	63	i	i	i	20
Cc1c([N+](=O)[O-])c(C(=O)N2CCCC2)nn1C	i	i	i	i	i	i
CCN1/C(=C/C=C/C=C/c2sc3ccccc3[n+]2CC)Sc2ccccc21	i	i	i	50	i	i
Cc1ccc(Cl)cc1NC(C#N)c1ccccc1 (stereo not drawn)	i	nt	63	i	i	nt
CCOc1ccc(NC(=O)N2CCC(n3cnc4cc(F)ccc43)CC2)cc1	nt	nt	i	i	nt	nt
Cn1c(SCC(=O)Nc2cccc(Cl)c2)nnc1-c1ccco1	nt	nt	i	i	nt	nt
C/C(N)=C(/C#N)C(=O)COC(=O)c1ccncc1	i	i	i	i	i	i
Cc1occc1-c1nn(CC(=O)NCCc2ccccc2)c(=O)o1	nt	nt	i	i	nt	nt
CCC(C)Oc1nc(C)cc(C)c1S(=O)(=O)c1ccccc1C (stereo not drawn)	i	i	64	i	i	i
Cc1ccc(C)c(-c2csc(N)c2C(=O)OC(C)C)c1	i	i	63	i	i	i
Cc1noc(C)c1CSc1ncnc2ccccc12	i	i	i	i	i	i
COc1ccc(NC(=O)COC(=O)C2CC(=O)N(c3ccc(C)c(C)c3)C2)cc1 (stereo not drawn)	nt	nt	i	i	nt	nt
Oc1ccc(Cl)cc1Cc1cc(Cl)cc(Cc2cc(Cl)ccc2O)c1O	nt	nt	i	58	nt	nt
CCCCNc1cc(C)nc(NCc2ccccc2)n1	i	30.6	i	i	i	29.0
CC(=O)c1ccc(NC(=S)N(CCCN(C)C)Cc2ccccc2)cc1	i	nt	i	128	i	nt
C/C(=N\N(c1ccccc1)c1ccccc1)c1ccco1	i	i	62	i	i	nt
CC1c2ccsc2CCN1Cc1ccc(Oc2ncccn2)cc1 (stereo not drawn)	nt	nt	i	i	nt	nt
CCC(c1nnnn1C1CCCC1)N(Cc1ccco1)Cc1cc2cc(C)ccc2[nH]c1=O (stereo not drawn)	nt	nt	69.3	i	nt	nt
Cc1ccc(OCCN2CCN(c3nc(NCc4ccco4)c4ccccc4n3)CC2)cc1	i	34	i	i	i	30
SMILES	NPY-Y2 PAM-ag	NPY-Y1 antag	EP2 modulator	EP2 antag	NPY1 pot ag	NPY Y2 blocker
CCCCC(CC)CN=C(N)NC(N)=NCCCCCCN=C(N)NC(N)=NCC(CC)CCCC (stereo not drawn)	nt	nt	i	71	nt	nt
CCCn1c(=O)c(C(=O)Nc2ccccc2OC)c(O)c2ccccc21	nt	nt	67	i	nt	nt
Cc1ccc(-c2cnc(NCc3cc4c(cc3[N+](=O)[O-])OCO4)n2C)cc1C	88	i	i	i	102	nt
O=C(CN1C(=O)[C@H]2CCCN2C(=O)c2ccccc21)NCCc1c[nH]c2ccccc12	nt	nt	i	i	nt	nt
COc1cccc2c1C(=O)c1c(O)c3c(c(O)c1C2=O)C[C@](O)(C(=O)CO)C[C@@H]3O[C@@H]1C[C@H](N)[C@@H](O)[C@H](C)O1	nt	nt	i	40.2	nt	nt
Cc1cc(-c2cn[nH]c2C2CCCN(C(=O)Cc3ccc4c(c3)OCO4)C2)on1 (stereo not drawn)	nt	nt	i	nt	nt	nt
CN(C)C[C@@H](O)c1ccc(Cl)c2ccccc12	nt	nt	i	46.9	nt	nt
